Reference: ChEMBL document CHEMBL2311323, “Synthesis and biological evaluation of N-alkyl-N-(4-methoxyphenyl)pyridin-2-amines as a new class of tubulin polymerization inhibitors” (Bioorg Med Chem, 2013)

Experiments:
DU-145 [1] = test: Growth inhibition of human DU145 cells by SRB assay; assay type: functional
Method in brief: (§1)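 Sulforhodamine B staining of human tumor cell lines: A-549 lung carcinoma, KB nasopharyngeal epidermoid carcinoma, P-gp-expressing vincristine-resistant KB (KBVIN) and DU145 prostate cancer. GI50 is the molar concentration giving 50% growth inhibition, reported as mean ± SD from at least triplicate runs.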

KB [2] = test: Growth inhibition of human KB cells by SRB assay; assay type: functional; method in brief: as §1
A549 [3] = test: Growth inhibition of human A549 cells by SRB assay; assay type: functional; method in brief: as §1
[4] = Growth inhibition of human KBVIN cells by SRB assay; assay type: functional; method in brief: as §1
[5] = Growth inhibition of human KBVIN cells at 20 ug/mL by SRB assay; assay type: functional; details: read-out: GI; method in brief: as §1
KB [6] = test: Growth inhibition of human KB cells at 20 ug/mL by SRB assay; assay type: functional; details: read-out: GI; method in brief: as §1
A549 [7] = test: Growth inhibition of human A549 cells at 20 ug/mL by SRB assay; assay type: functional; details: read-out: GI; method in brief: as §1
DU-145 [8] = test: Growth inhibition of human DU145 cells at 20 ug/mL by SRB assay; assay type: functional; details: read-out: GI; method in brief: as §1
Tubulin = test: Inhibition of tubulin assembly (unknown origin) pre-incubated with compound for 15 mins before GTP addition measured after 20 mins at 30 degC post GTP addition by turbidimetry; assay type: protein-complex assay, Homo sapiens
Method in brief: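 Turbidity at 350 nm. Tubulin at 1.0 mg/mL (10 µM) was preincubated with varying compound concentrations for 15 min at 30 °C without GTP. Samples were chilled on ice and 0.4 mM GTP added, then moved to 0 °C cuvettes. After a rapid jump to 30 °C, assembly was followed for 20 min. IC50 is the concentration halving the turbidity increase relative to control.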

Tubulin (Homo sapiens) = Tubulin (Homo sapiens) (UniProt P68371+Q9H4B7+P0DPH7+P68366+Q13509+Q71U36+P04350+Q3ZCM7+P07437+P68363+Q9BQE3+Q6PEY2+Q13885+Q9BVA1+Q9BUF5); test: Inhibition of [3H]colchicine binding to tubulin (unknown origin) at 5 uM incubated for 10 mins at 37 degC; assay type: protein-complex assay

SMILES | GI50 (DU-145 [1]) | GI50 (KB [2]) | GI50 (A549 [3]) | GI50 [4] | inhibition of growth at 20 µg/mL [5] | inhibition of growth at 20 µg/mL (KB [6]) | inhibition of growth at 20 µg/mL (A549 [7]) | inhibition of growth at 20 µg/mL (DU-145 [8]) | IC50 (Tubulin) | inhibition (Tubulin (Homo sapiens))
COc1ccc(N(C)c2nc(C(F)(F)F)ccc2C#N)cc1 | 10700 nM | 15300 nM | 7210 nM | 7910 nM | – | – | – | – | – | –
CN(c1ccc(OC(F)(F)F)cc1)c1nc(Cl)ccc1[N+](=O)[O-] | – | – | – | – | < 50% | < 50% | < 50% | < 50% | – | –
CNC(=O)c1ccc(Cl)nc1N(C)c1ccc(OC)cc1 | – | – | – | – | < 50% | < 50% | < 50% | < 50% | – | –
CCOC(=O)c1ccc(Cl)nc1N(C)c1ccc(OC)cc1 | 1430 nM | 1800 nM | 1810 nM | 1430 nM | – | – | – | – | – | –
COc1ccc(N(C)c2nc(OC)ccc2[N+](=O)[O-])cc1 | 2700 nM | 3310 nM | 3270 nM | 2830 nM | – | – | – | – | – | –
COC(=O)c1ccc(Cl)nc1N(C)c1ccc(OC)cc1 | 210 nM | 260 nM | 230 nM | 200 nM | – | – | – | – | 1400 nM | 80%
CC(=O)O[C@H]1C(=O)[C@@]2(C)[C@H]([C@H](OC(=O)c3ccccc3)[C@]3(O)C[C@H](OC(=O)[C@H](O)[C@@H](NC(=O)c4ccccc4)c4ccccc4)C(C)=C1C3(C)C)[C@]1(OC(C)=O)CO[C@@H]1C[C@@H]2O [PACLITAXEL] | 6.5 nM | 7.77 nM | 8.18 nM | 1800 nM | – | – | – | – | – | –
COC(=O)c1ccc(OC)nc1N(C)c1ccc(OC)cc1 | 2450 nM | 4010 nM | 3150 nM | 4020 nM | – | – | – | – | – | –
COc1ccc(N(C)c2nc(Cl)ccc2[N+](=O)[O-])cc1OC | 15000 nM | 16000 nM | 18400 nM | 16500 nM | – | – | – | – | – | –
COc1ccc(N(C)c2nc(C(F)(F)F)ccc2-c2nnn[nH]2)cc1 | – | – | – | – | < 50% | < 50% | < 50% | < 50% | – | –
CN(c1ccc(C#N)cc1)c1nc(Cl)ccc1[N+](=O)[O-] | 21400 nM | 22100 nM | 24000 nM | 27000 nM | – | – | – | – | – | –
COc1ccc(N(C)c2nc(C(F)(F)F)ccc2C(=O)OC(C)C)cc1 | – | – | – | – | < 50% | < 50% | < 50% | < 50% | – | –
COCc1ccc(Cl)nc1N(C)c1ccc(OC)cc1 | 250 nM | 330 nM | 300 nM | 200 nM | – | – | – | – | 1500 nM | 88%
COc1ccc(N(C)c2nc(Cl)ccc2[N+](=O)[O-])cc1 | 1550 nM | 1780 nM | 2200 nM | 1860 nM | – | – | – | – | – | –
CNc1ccc(C(=O)OC)c(N(C)c2ccc(OC)cc2)n1 | 1670 nM | 1360 nM | 3430 nM | 920 nM | – | – | – | – | – | –
C=CCN(c1ccc(OC)cc1)c1nc(Cl)ccc1[N+](=O)[O-] | 2690 nM | 2610 nM | 3330 nM | 3150 nM | – | – | – | – | – | –
COc1ccc(N(c2nc(Cl)ccc2[N+](=O)[O-])C2CCCC2)cc1 | – | – | – | – | < 50% | < 50% | < 50% | < 50% | – | –

SMILES | GI50 (DU-145 [1]) | GI50 (KB [2]) | GI50 (A549 [3]) | GI50 [4] | inhibition of growth at 20 µg/mL [5] | inhibition of growth at 20 µg/mL (KB [6]) | inhibition of growth at 20 µg/mL (A549 [7]) | inhibition of growth at 20 µg/mL (DU-145 [8]) | IC50 (Tubulin) | inhibition (Tubulin (Homo sapiens))
COC(=O)c1ccc(N(C)c2nc(Cl)ccc2[N+](=O)[O-])cc1 | 2220 nM | 2890 nM | 3000 nM | 2870 nM | – | – | – | – | – | –
COc1ccc(N(C)c2nc(C(F)(F)F)ccc2CO)cc1 | 1710 nM | 1920 nM | 2130 nM | 1750 nM | – | – | – | – | – | –
COc1ccc(N(C)c2nc(C)ccc2[N+](=O)[O-])cc1 | 3350 nM | 2920 nM | 4420 nM | 4190 nM | – | – | – | – | – | –
COc1ccc(N(C)c2nc(Cl)ccc2C#N)cc1 | 20400 nM | 22100 nM | 20400 nM | 18100 nM | – | – | – | – | – | –
CNC(=O)c1ccc(C(F)(F)F)nc1N(C)c1ccc(OC)cc1 | – | – | – | – | < 50% | < 50% | < 50% | < 50% | – | –
COc1ccc(N(C)c2nc(C(F)(F)F)ccc2C(=O)O)cc1 | – | – | – | – | < 50% | < 50% | < 50% | < 50% | – | –
COc1ccc(N(C)c2nc(Cl)ccc2CO)cc1 | 1960 nM | 2260 nM | 3250 nM | 2120 nM | – | – | – | – | – | –
CNc1ccc([N+](=O)[O-])c(N(C)c2ccc(OC)cc2)n1 | 4450 nM | 4530 nM | 4500 nM | 9630 nM | – | – | – | – | – | –
CCOC(=O)c1ccc(C(F)(F)F)nc1N(C)c1ccc(OC)cc1 | 1300 nM | 1520 nM | 1460 nM | 1300 nM | – | – | – | – | – | –
COc1cc(N(C)c2nc(Cl)ccc2[N+](=O)[O-])cc(OC)c1OC | – | – | – | – | < 50% | < 50% | < 50% | < 50% | – | –
COc1ccc(N(C(C)=O)c2nc(Cl)ccc2[N+](=O)[O-])cc1 | 11200 nM | 14300 nM | 11800 nM | 13900 nM | – | – | – | – | – | –
COC(=O)c1ccc(C(F)(F)F)nc1N(C)c1ccc(OC)cc1 | 250 nM | 410 nM | 350 nM | 190 nM | – | – | – | – | 1700 nM | 82%
COc1ccc(N(C)c2nc(Cl)ccc2C(=O)O)cc1 | – | – | – | – | < 50% | < 50% | < 50% | < 50% | – | –
COc1ccc(N(C)c2nc(C(F)(F)F)ccc2-c2nnnn2C)cc1 | 1160 nM | 1470 nM | 1820 nM | 1260 nM | – | – | – | – | – | –
COc1ccc(N(C)c2nc(Cl)ccc2C(=O)OC(C)C)cc1 | 17800 nM | 14500 nM | 22000 nM | 17300 nM | – | – | – | – | – | –
COCc1ccc(C(F)(F)F)nc1N(C)c1ccc(OC)cc1 | 1290 nM | 1640 nM | 1200 nM | 1430 nM | – | – | – | – | – | –
